Measurements reported in ChEMBL document CHEMBL1129074, “Inhibitors of human immunodeficiency virus type 1 derived from gp41 transmembrane protein: structure--activity studies” (J Med Chem, 1996).
Square brackets hold non-standard residues; d marks the D form. Peptide text beside a SMILES is read from it. Ahx = NCCCCCC(=O)O

Legend:
MT4 [1] = test: (§1) Inhibitory potency of gp41 fragment against HIV-1 induced cytopathic effect in MT-4 cell assay at 20 uM; assay type: functional; conditions: Homo sapiens
Summary of the method: (§2)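 MT4 cells (exponential growth) at 5×10^5 cells/mL infected with HIV-1 IIIB (100× TCID50) for 1 h at 37 °C, diluted 6-fold, added to serially diluted peptide in RPMI 1640/FCS medium; mock-infected controls. After 5 days at 37 °C, 5% CO2, cells lysed with Nonidet-40 and DNA content read by propidium iodide. Inhibition = restoration of infected-cell growth relative to uninfected controls; cytotoxicity measured in parallel.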

MT4 [2] = test: as §1; assay type: functional, Homo sapiens; conditions: for inhibition at 20 µM: Homo sapiens, MT4; summary of the method: as §2
MT4 [3] = test: Inhibitory potency of gp41 fragment against HIV-1 induced cytopathic effect in MT-4 cell assay at 200 uM; assay type: functional; conditions: Homo sapiens
MT4 [4] = test: Inhibitory potency of gp41 fragment against HIV-1 induced cytopathic effect in MT-4 cell assay at 100 uM; assay type: functional; conditions: Homo sapiens
MT4 [5] = test: Inhibitory potency of gp41 fragment against HIV-1 induced cytopathic effect in MT-4 cell assay at 5 uM; assay type: functional; conditions: Homo sapiens
MT4 [6] = test: Inhibitory potency of gp41 fragment against HIV-1 induced cytopathic effect in MT-4 cell assay at 40 uM; assay type: functional; conditions: Homo sapiens

Molecule `CC[C@H](C)[C@H](NC(=O)CNC(=O)[C@H](Cc1c[nH]c2ccccc12)NC(=O)[C@@H](NC(=O)[C@@H](NC(=O)[C@H](CC(C)C)NC(=O)[C@H](CCC(N)=O)NC(=O)[C@H](CC(C)C)NC(=O)[C@H](CC(C)C)NC(=O)CNC(=O)CNC(=O)[C@H](CS)NC(C)=O)[C@@H](C)O)C(C)C)C(=O)N[C@@H](CCCCN)C(=O)N[C@@H](CCC(N)=O)C(=O)N[C@@H](CC(C)C)C(=O)N[C@@H](CCC(N)=O)C(=O)N[C@@H](C)C(=O)N[C@@H](CCCN=C(N)N)C(=O)N[C@H](C(=O)N[C@@H](CC(C)C)C(=O)O)[C@@H](C)CC` (Ac-CGGLLQLTVWGIKQLQARIL-OH) has an inhibition at 20 µM (MT4 [1]) of 30%.
With `CC[C@H](C)[C@H](NC(C)=O)C(=O)N[C@@H](CCC(=O)O)C(=O)N[C@@H](C)C(=O)N[C@@H](CCC(N)=O)C(=O)N[C@@H](CCC(N)=O)C(=O)N[C@@H](CC(C)C)C(=O)N[C@@H](CC(C)C)C(=O)N[C@@H](CCC(N)=O)C(=O)N[C@@H](CC(C)C)C(=O)N[C@H](C(=O)N[C@H](C(=O)N[C@@H](Cc1c[nH]c2ccccc12)C(=O)NCC(=O)N[C@H](C(=O)N[C@@H](CCCCN)C(=O)N[C@@H](CCC(N)=O)C(=O)N[C@@H](CC(C)C)C(=O)N[C@@H](CCC(N)=O)C(=O)N[C@@H](C)C(=O)N[C@@H](CCCN=C(N)N)C(=O)N[C@H](C(=O)N[C@@H](CC(C)C)C(=O)N[C@@H](C)C(=O)N[C@H](C(=O)N[C@@H](CCC(=O)O)C(=O)N[C@@H](CCCN=C(N)N)C(=O)N[C@@H](Cc1ccc(O)cc1)C(=O)N[C@@H](CC(C)C)C(=O)N[C@@H](CCCCN)C(=O)N[C@@H](CC(=O)O)C(=O)N[C@@H](CCC(N)=O)C(=O)O)C(C)C)[C@@H](C)CC)[C@@H](C)CC)C(C)C)[C@@H](C)O` (Ac-IEAQQLLQLTVWGIKQLQARILAVERYLKDQ-OH) the inhibition at 20 µM (MT4 [2]) was 28%.
For `CC[C@H](C)[C@H](NC(=O)CNC(=O)[C@H](C)NC(=O)[C@@H](NC(=O)[C@@H](NC(=O)[C@H](C)NC(=O)[C@H](C)NC(=O)[C@H](CC(C)C)NC(=O)[C@H](CC(C)C)NC(=O)[C@H](C)NC(=O)[C@H](CCC(N)=O)NC(=O)[C@H](CCC(N)=O)NC(=O)[C@H](C)NC(=O)[C@H](CCC(=O)O)NC(=O)[C@@H](NC(=O)[C@H](C)NC(=O)[C@H](CCCN=C(N)N)NC(=O)[C@H](CC(C)C)NC(=O)[C@H](CC(C)C)NC(=O)[C@H](CC(N)=O)NC(=O)[C@H](CC(N)=O)NC(C)=O)[C@@H](C)CC)[C@@H](C)O)C(C)C)C(=O)N[C@@H](C)C(=O)N[C@@H](C)C(=O)N[C@@H](CC(C)C)C(=O)N[C@@H](CCC(N)=O)C(=O)N[C@@H](C)C(=O)N[C@@H](CCCN=C(N)N)C(=O)N[C@H](C(=O)N[C@@H](C)C(=O)N[C@@H](C)C(=O)N[C@H](C(=O)N[C@@H](CCC(=O)O)C(=O)N[C@@H](C)C(=O)N[C@@H](Cc1ccc(O)cc1)C(=O)N[C@@H](CC(C)C)C(=O)N[C@@H](C)C(=O)N[C@@H](C)C(=O)N[C@@H](CCC(N)=O)C(=O)O)C(C)C)[C@@H](C)CC` (Ac-NNLLRAIEAQQALLAATVAGIAALQARIAAVEAYLAAQ-OH), the inhibition at 20 µM (MT4 [2]) was 37%.
Work on `CC[C@H](C)[C@H](NC(=O)CCCCCNC(=O)CCCCCNC(=O)CCCCCNC(=O)[C@H](CC(C)C)NC(=O)[C@H](CCC(N)=O)NC(=O)[C@H](CC(C)C)NC(=O)[C@H](CC(C)C)NC(=O)[C@H](Cc1c[nH]cn1)NC(=O)[C@H](CCC(N)=O)NC(C)=O)C(=O)N[C@@H](CCCCN)C(=O)N[C@@H](CCC(N)=O)C(=O)N[C@@H](CC(C)C)C(=O)N[C@@H](CCC(N)=O)C(=O)N[C@@H](C)C(=O)N[C@@H](CCCN=C(N)N)C(=O)N[C@H](C(=O)N[C@@H](CC(C)C)C(=O)N[C@@H](C)C(=O)N[C@H](C(=O)N[C@@H](CCC(=O)O)C(=O)O)C(C)C)[C@@H](C)CC` (Ac-QHLLQL[Ahx][Ahx][Ahx]IKQLQARILAVE-OH) yielded an inhibition at 200 µM (MT4 [3]) of 0%.
`CC[C@H](C)[C@H](NC(=O)[C@H](CCCN=C(N)N)NC(=O)[C@H](C)NC(=O)[C@H](CCC(N)=O)NC(=O)[C@H](CC(C)C)NC(=O)[C@H](CCC(N)=O)NC(=O)[C@H](CCCCN)NC(=O)[C@@H](NC(=O)CNC(=O)[C@H](Cc1c[nH]c2ccccc12)NC(=O)[C@@H](NC(=O)[C@@H](NC(=O)[C@H](CC(C)C)NC(=O)[C@H](CCC(N)=O)NC(C)=O)[C@@H](C)O)C(C)C)[C@@H](C)CC)C(=O)O` (Ac-QLTVWGIKQLQARI-OH) gave an inhibition at 100 µM (MT4 [4]) of 0%.
For `CC[C@H](C)[C@H](N)C(=O)N[C@@H](CCCCN)C(=O)N[C@@H](CCC(N)=O)C(=O)N[C@@H](CC(C)C)C(=O)N[C@@H](CCC(N)=O)C(=O)N[C@@H](C)C(=O)N[C@@H](CCCN=C(N)N)C(=O)N[C@H](C(=O)N[C@@H](CC(C)C)C(=O)N[C@@H](C)C(=O)N[C@H](C(=O)N[C@@H](CCC(=O)O)C(=O)N[C@@H](CCCN=C(N)N)C(=O)N[C@@H](Cc1ccc(O)cc1)C(=O)N[C@@H](CC(C)C)C(=O)N[C@@H](CCCCN)C(=O)N[C@@H](CC(=O)O)C(=O)N[C@@H](CCC(N)=O)C(=O)O)C(C)C)[C@@H](C)CC` (H-IKQLQARILAVERYLKDQ-OH), the inhibition at 200 µM (MT4 [3]) was 0%.
Work on `CC[C@H](C)[C@H](NC(=O)[C@H](CCCN=C(N)N)NC(=O)[C@H](C)NC(=O)[C@H](CCC(N)=O)NC(=O)[C@H](CC(C)C)NC(=O)[C@H](CCC(N)=O)NC(=O)[C@H](CCCCN)NC(=O)[C@@H](NC(=O)CNC(=O)[C@H](Cc1c[nH]c2ccccc12)NC(=O)[C@@H](NC(=O)[C@@H](NC(=O)[C@H](CC(C)C)NC(=O)[C@H](CCC(N)=O)NC(=O)[C@@H](N)CC(C)C)[C@@H](C)O)C(C)C)[C@@H](C)CC)C(=O)O` (H-LQLTVWGIKQLQARI-OH) yielded an inhibition at 100 µM (MT4 [4]) of 21%.
With `CC[C@H](C)[C@H](NC(=O)CNC(=O)[C@H](Cc1c[nH]c2ccccc12)NC(=O)[C@@H](NC(=O)[C@@H](NC(=O)[C@H](CC(C)C)NC(=O)[C@H](CCC(N)=O)NC(=O)[C@H](CC(C)C)NC(=O)[C@H](CC(C)C)NC(=O)[C@H](Cc1c[nH]cn1)NC(=O)[C@H](CCC(N)=O)NC(=O)[C@H](CCC(N)=O)NC(=O)[C@H](C)NC(=O)[C@H](CCC(=O)O)NC(=O)[C@@H](NC(=O)[C@H](C)NC(=O)[C@H](CCCN=C(N)N)NC(=O)[C@H](CC(C)C)NC(=O)[C@H](CC(C)C)NC(=O)[C@H](CC(N)=O)NC(=O)[C@@H](N)CC(N)=O)[C@@H](C)CC)[C@@H](C)O)C(C)C)C(=O)N[C@@H](CCCCN)C(=O)N[C@@H](CCC(N)=O)C(=O)N[C@@H](CC(C)C)C(=O)N[C@@H](CCC(N)=O)C(=O)N[C@@H](C)C(=O)N[C@@H](CCCN=C(N)N)C(=O)N[C@H](C(=O)N[C@@H](CC(C)C)C(=O)N[C@@H](C)C(=O)N[C@H](C(=O)N[C@@H](CCC(=O)O)C(=O)O)C(C)C)[C@@H](C)CC` (H-NNLLRAIEAQQHLLQLTVWGIKQLQARILAVE-OH) the inhibition at 5 µM (MT4 [5]) was 37%.
`CC[C@H](C)[C@H](NC(=O)[C@H](CCCN=C(N)N)NC(=O)[C@H](C)NC(=O)[C@H](CCC(N)=O)NC(=O)[C@H](CC(C)C)NC(=O)[C@H](CCC(N)=O)NC(=O)[C@H](CCCCN)NC(=O)[C@@H](NC(=O)CNC(=O)[C@H](Cc1c[nH]c2ccccc12)NC(=O)[C@@H](NC(=O)[C@@H](NC(=O)[C@H](CC(C)C)NC(=O)[C@@H](N)CCC(N)=O)[C@@H](C)O)C(C)C)[C@@H](C)CC)C(=O)O` (H-QLTVWGIKQLQARI-OH) was tested, and the inhibition at 100 µM (MT4 [4]) was 0%.
Work on `CC[C@H](C)[C@H](NC(=O)[C@H](CCCN=C(N)N)NC(=O)[C@H](C)NC(=O)[C@H](CCC(N)=O)NC(=O)[C@H](CC(C)C)NC(=O)[C@H](CCC(N)=O)NC(=O)[C@H](CCCCN)NC(=O)[C@@H](NC(=O)CNC(=O)[C@H](Cc1c[nH]c2ccccc12)NC(=O)[C@@H](NC(=O)[C@@H](NC(=O)[C@H](CC(C)C)NC(=O)[C@H](CCC(N)=O)NC(=O)[C@H](CC(C)C)NC(=O)CCCCCN)[C@@H](C)O)C(C)C)[C@@H](C)CC)C(=O)O` (HELM PEPTIDE1{[NCCCCCC(=O)[*:2]].L.Q.L.T.V.W.G.I.K.Q.L.Q.A.R.I}$$$$V2.0) yielded an inhibition at 40 µM (MT4 [6]) of 33%.
For `CC[C@H](C)[C@H](NC(=O)[C@H](CCCN=C(N)N)NC(=O)[C@H](C)NC(=O)[C@H](CCC(N)=O)NC(=O)[C@H](CC(C)C)NC(=O)[C@H](CCC(N)=O)NC(=O)[C@H](CCCCN)NC(=O)[C@@H](NC(=O)CNC(=O)[C@H](Cc1c[nH]c2ccccc12)NC(=O)[C@@H](NC(=O)[C@@H](NC(=O)[C@H](CC(C)C)NC(=O)[C@H](CCC(N)=O)NC(=O)CCCCCN)[C@@H](C)O)C(C)C)[C@@H](C)CC)C(=O)O` (HELM PEPTIDE1{[NCCCCCC(=O)[*:2]].Q.L.T.V.W.G.I.K.Q.L.Q.A.R.I}$$$$V2.0), the inhibition at 40 µM (MT4 [6]) was 11%.
`CCCCCCCCCCCCC(N)C(=O)N[C@H](C(=O)N[C@@H](CCCCN)C(=O)N[C@@H](CCC(N)=O)C(=O)N[C@@H](CC(C)C)C(=O)N[C@@H](CCC(N)=O)C(=O)N[C@@H](C)C(=O)N[C@@H](CCCN=C(N)N)C(=O)N[C@H](C(=O)N[C@@H](CC(C)C)C(=O)N[C@@H](C)C(=O)N[C@H](C(=O)N[C@@H](CCC(=O)O)C(=O)N[C@@H](CCCN=C(N)N)C(=O)N[C@@H](Cc1ccc(O)cc1)C(=O)N[C@@H](CC(C)C)C(=O)N[C@@H](CCCCN)C(=O)N[C@@H](CC(=O)O)C(=O)N[C@@H](CCC(N)=O)C(=O)O)C(C)C)[C@@H](C)CC)[C@@H](C)CC` (stereo in doubt; 21) was tested, and the Inhibition (MT4 [2]) was 9%.
With `CCCCCCCCCCCCC(N)C(=O)N[C@H](C(=O)N[C@@H](CCCCN)C(=O)N[C@@H](CCC(N)=O)C(=O)N[C@@H](CC(C)C)C(=O)N[C@@H](CCC(N)=O)C(=O)N[C@@H](C)C(=O)N[C@@H](CCCN=C(N)N)C(=O)N[C@H](C(=O)N[C@@H](CC(C)C)C(=O)N[C@@H](C)C(=O)N[C@H](C(=O)N[C@@H](CCC(=O)O)C(=O)N[C@@H](CCCN=C(N)N)C(=O)N[C@@H](Cc1ccc(O)cc1)C(=O)N[C@@H](CC(C)C)C(=O)N[C@@H](CCCCN)C(=O)N[C@@H](CC(=O)O)C(=O)N[C@@H](CCC(N)=O)C(=O)O)C(C)C)[C@@H](C)CC)[C@@H](C)CC` (stereo in doubt; 22) the Inhibition (MT4 [2]) was 0%.
